Here are results for five molecules from ChEMBL document CHEMBL3425427, “Pyrido[4,3-e][1,2,4]triazolo[4,3-a]pyrazines as Selective, Brain Penetrant Phosphodiesterase 2 (PDE2) Inhibitors” (ACS Med Chem Lett, 2015).

A short description of data set [1]: Drug metabolism in human liver microsomes at 1 uM incubated for 15 mins at 37 degC. The format is ADME. The conditions noted are these: read-out: Drug metabolism. A digest of the protocol: (§1)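 Compound at 1 μM incubated 15 min at 37 °C with human or rat liver microsomes; read-out is percent metabolized.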
Data set [2] is described as follows: Ratio of drug level in brain to plasma of Sprague-Dawley rat at 10 mg/kg, sc after 1 hr. The data set is classed as ADME, organism-based. The conditions noted are these: read-out: BPR. On the set-up: dose 10 mg/kg, route subcutaneous. In short, it runs like this: (§2)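 Fed male Sprague-Dawley rats, n = 2 per time point, given 10 mg/kg s.c. in 20% HPβCD at pH 3.5−4. Brain and plasma levels taken 1 h after dosing; brain-to-plasma ratio computed from these.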

Data set [3] is described as follows: Drug metabolism in rat liver microsomes at 1 uM incubated for 15 mins at 37 degC. The format is ADME. The conditions noted are these: read-out: Drug metabolism. In short, it runs like this: as §1
The subject of data set [4] is Rattus norvegicus. As to the kind of experiment: In vivo PDE2 occupancy in Wistar rat assessed as inhibition of specific binding of [3H]-4-((1-(5-butoxypyridin-3-yl)-4-methyl-[1,2,4]triazolo[4,3-a]quinoxalin-8-yl)methyl)morpholine radiotracer and pre-treated with 2.5 mg/kg, sc PDE10 inhibitor MP10. The data set is classed as functional. The conditions noted are these: route subcutaneous.

Data set [5] deals with Rattus norvegicus. Description: In vivo PDE2 occupancy in Wistar rat assessed as inhibition of specific binding of [3H]-4-((1-(5-butoxypyridin-3-yl)-4-methyl-[1,2,4]triazolo[4,3-a]quinoxalin-8-yl)methyl)morpholine radiotracer up to 10 mg/kg, po and pre-treated with 2.5 mg/kg, sc PDE10 inhibitor MP10. The format is functional, organism-based.
The nature of data set [6]: Unbound fraction in Sprague-Dawley rat brain homogenates at 10 mg/kg, sc after 5 hrs at 37 degC by rapid equilibrium dialysis. On the set-up: dose 10 mg/kg, route subcutaneous. The format is ADME, organism-based. The conditions noted are these: brain homogenate. A digest of the protocol: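 Unbound fraction measured in rat brain homogenate by rapid equilibrium dialysis, 5 h incubation at 37 °C.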

The nature of data set [7]: Drug level in Sprague-Dawley rat brain homogenates at 10 mg/kg, sc after 1 hr. The data set is classed as ADME, organism-based. On the set-up: dose 10 mg/kg, route subcutaneous. The conditions noted are these: read-out: Drug uptake. A digest of the protocol:
as §2

For data set [8], the target named is T1, cAMP and cAMP-inhibited cGMP 3',5'-cyclic phosphodiesterase 10A (Rattus norvegicus, UniProt Q9QYJ6).
T1 sequence (Q9QYJ6 whole entry): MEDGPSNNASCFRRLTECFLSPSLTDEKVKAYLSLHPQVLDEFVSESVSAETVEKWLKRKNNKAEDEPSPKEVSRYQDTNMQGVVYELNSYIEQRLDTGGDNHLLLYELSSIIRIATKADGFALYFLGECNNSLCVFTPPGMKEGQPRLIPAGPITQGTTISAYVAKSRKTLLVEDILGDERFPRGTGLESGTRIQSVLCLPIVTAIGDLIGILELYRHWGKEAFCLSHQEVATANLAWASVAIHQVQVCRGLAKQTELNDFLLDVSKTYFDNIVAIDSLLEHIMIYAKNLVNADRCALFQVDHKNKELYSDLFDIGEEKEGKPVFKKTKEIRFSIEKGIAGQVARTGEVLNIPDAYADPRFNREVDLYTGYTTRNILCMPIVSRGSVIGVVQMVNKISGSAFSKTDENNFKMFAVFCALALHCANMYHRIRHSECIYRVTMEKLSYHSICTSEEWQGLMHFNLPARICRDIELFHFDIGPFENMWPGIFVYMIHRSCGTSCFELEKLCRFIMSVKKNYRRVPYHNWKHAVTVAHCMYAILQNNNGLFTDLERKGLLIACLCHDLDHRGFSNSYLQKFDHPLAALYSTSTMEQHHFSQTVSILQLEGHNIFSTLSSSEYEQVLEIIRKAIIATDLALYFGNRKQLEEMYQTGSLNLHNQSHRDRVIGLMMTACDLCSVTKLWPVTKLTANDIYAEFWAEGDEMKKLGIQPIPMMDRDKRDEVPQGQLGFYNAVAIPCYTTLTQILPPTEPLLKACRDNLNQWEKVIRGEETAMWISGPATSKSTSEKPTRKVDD
Description: Inhibition of 6-His-tagged rat recombinant PDE10A expressed in Sf9 cells using [3H]cAMP incubated for 60 mins by scintillation proximity assay.

The nature of data set [9]: Dissociation constant, pKa of the compound. The format is physicochemical.
Data set [10] relates to Rattus norvegicus. Description: In vivo PDE2 occupancy in Wistar rat assessed as inhibition of specific binding of [3H]-4-((1-(5-butoxypyridin-3-yl)-4-methyl-[1,2,4]triazolo[4,3-a]quinoxalin-8-yl)methyl)morpholine radiotracer at 10 mg/kg, sc and pre-treated with 2.5 mg/kg, sc PDE10 inhibitor MP10. The data set is classed as functional.

The structures appear in SMILES notation. The source made the active and inactive calls. The calls are words filed in the database; no cut-off is given here.

Take `Cc1nc2ccncc2n2c(-c3cc(COCC(F)(F)F)ccc3Cl)nnc12`: the values for the metabolised at 0.25 h, 1 µM in [1] and in [3] were 12% and 77%, respectively. In data set [2], the Kp at 1 h was 1.1. Moreover, in the data set with Rattus norvegicus [4], the median effective dose (ED50) came out at 3.6 mg/kg. Besides, the outcome with Rattus norvegicus [5] was inactive. Further, in [6], the fraction unbound at 5 h was 0.1. Also, in [7], the concentration at 1 h is 370 ng/g.
For `CCCOCc1ccc(Cl)c(-c2nnc3c(C)nc4ccncc4n23)c1`, the metabolised at 0.25 h, 1 µM is 78% in data set [1] and 98% in data set [3]. The IC50 in data set [8] turned out to be 3.89 µM. Also, the Kp at 1 h in [2] was 0.98. The molecule further gave a fraction unbound at 5 h in data set [6] of 0.1. Moreover, the concentration at 1 h in [7] was found to be 895 ng/g.
`Cc1nc2cccnc2n2c(-c3ccccc3Cl)nnc12` returned a pKa in data set [9] of 1.
With `CCCCOc1cncc(-c2nnc3c(C)nc4ccncc4n23)c1`, the metabolised at 0.25 h, 1 µM turned out to be 6% in data set [1] and 46% in [3]. The Kp at 1 h in data set [2] came to 0.61. The fraction unbound at 5 h in [6] is > 0.3. The Occ in the data set with Rattus norvegicus [10] was 23%. Also, in data set [7], the concentration at 1 h turned out to be 789 ng/g.
Consider `Cc1nc2ccncc2n2c(-c3cc(COC(C)C)ccc3Cl)nnc12`, for which the values for the metabolised at 0.25 h, 1 µM in data set [1] and in [3] were 57% and 98%, respectively. The IC50 in data set [8] came out at 6.03 µM.
